The values that follow come from publication PMC6262736 (Pharmacology Research & Perspectives, 2018).

As usually defined, the Kp is the ratio of the level in a tissue or fluid to that in plasma or blood.

Read-outs that look alike come from different tables or passages of the source. Where only a bound is given, the exact number is not on record here.

The subject of data set [1] is SMN protein. As to the kind of experiment: SMN protein levels in tissues of C/C‐allele SMA mice. The data set is classed as in vivo. To be noted: 10 mg/kg/day PO, 10 days, Study 12. The essentials: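 Adult C/C-allele SMA mice (FVB.129(B6) background) started dosing at ~7 weeks. Dosing was once-daily oral, as a suspension in 0.5% HPMC/0.1% Tween 80. Mice were killed by CO2 1 h after the last dose; tissues were unperfused, homogenized and diluted in RIPA. SMN was measured by HTRF in duplicate (averaged) against a recombinant human SMN standard curve, and total protein by BCA. Result: SMN/total protein per treated mouse ÷ vehicle-group mean.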

The target in a further data set is human MDR1 (Homo sapiens, UniProt P08183). Description: Bidirectional transport assay in L‐MDR1 cells. The conditions noted are these: 1 μM. The data set is classed as in vitro ADME. A digest of the protocol:
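Transport run in LLC-PK1 or MDCKII cells, parental or transfected (L-MDR1 human MDR1, L-Mdr1a rodent Mdr1a, M-BCRP human BCRP, M-Bcrp rodent Bcrp). Cells were grown on semipermeable inserts and assayed bidirectionally on day 3 or 4 after seeding. Donor medium held 1 μM test compound plus 10 μM Lucifer yellow to check monolayer integrity. Receiver medium lacked phenol red, with or without inhibitor: zosuquidar 1 μM for MDR1/Mdr1a, Ko143 1 μM for BCRP/Bcrp. Reference substrates served as activity controls.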

The conditions of data set [2]: Phase 1 MOONFISH trial, patients with Type 2 and 3 SMA; ref NCT03032172; cited from earlier work.
The conditions of data set [3]: monkeys; dosing in MOONFISH suspended because of it; ref not given; cited from earlier work.
In data set [4] the test system is SMN protein. Description: SMN protein levels in brain and muscle of SMNΔ7 mice. The data set is classed as in vivo. The conditions noted are these: 7 days of once daily dosing, Study 4.
A short description of data set [5]: Plasma, brain and CSF drug levels in rats. The data set is classed as in vivo. To be noted: Wistar, rat, brain / total plasma, po, 7.5 mg/kg/day.
For data set [6], the system named is SMN protein. The conditions noted are these: SUNFISH Part 1 early interim data, dose‐dependent; cited from earlier work.
The next data set relates to SMNΔ7 mice. To be noted: dosed once daily for 219 days, Study 5; cited from earlier work.
Data set [7] in a line: Predicted CSF‐to‐unbound plasma partition coefficient from L‐Mdr1a efflux ratio. Further details: species or system rat. The conditions noted are these: based on the rodent ER and model from ref 25. The essentials:
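pKp,uu derived as 1/[(1−γ)+γ·ER], with γ fixed at 0.753 and ER being the efflux ratio measured in L-Mdr1a cells.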

The nature of data set [8]: Tissue distribution in cynomolgus monkeys. Type of data set: in vivo, cynomolgus monkeys (Macaca fascicularis). To be noted: for concentration at 7 days / Kp at 7 days / concentration at 6 weeks after the last dose: cynomolgus monkey, oral, 3 mg/kg/day.
In the next data set the test system is severe SMA mice. To be noted: cited from earlier work.
Where [9] appears, read: monkeys, Study 10, after 22 weeks' treatment‐free recovery period.
[10] abbreviates: two cynomolgus monkeys, Study 9.

Sequence of human MDR1 (P08183 whole entry): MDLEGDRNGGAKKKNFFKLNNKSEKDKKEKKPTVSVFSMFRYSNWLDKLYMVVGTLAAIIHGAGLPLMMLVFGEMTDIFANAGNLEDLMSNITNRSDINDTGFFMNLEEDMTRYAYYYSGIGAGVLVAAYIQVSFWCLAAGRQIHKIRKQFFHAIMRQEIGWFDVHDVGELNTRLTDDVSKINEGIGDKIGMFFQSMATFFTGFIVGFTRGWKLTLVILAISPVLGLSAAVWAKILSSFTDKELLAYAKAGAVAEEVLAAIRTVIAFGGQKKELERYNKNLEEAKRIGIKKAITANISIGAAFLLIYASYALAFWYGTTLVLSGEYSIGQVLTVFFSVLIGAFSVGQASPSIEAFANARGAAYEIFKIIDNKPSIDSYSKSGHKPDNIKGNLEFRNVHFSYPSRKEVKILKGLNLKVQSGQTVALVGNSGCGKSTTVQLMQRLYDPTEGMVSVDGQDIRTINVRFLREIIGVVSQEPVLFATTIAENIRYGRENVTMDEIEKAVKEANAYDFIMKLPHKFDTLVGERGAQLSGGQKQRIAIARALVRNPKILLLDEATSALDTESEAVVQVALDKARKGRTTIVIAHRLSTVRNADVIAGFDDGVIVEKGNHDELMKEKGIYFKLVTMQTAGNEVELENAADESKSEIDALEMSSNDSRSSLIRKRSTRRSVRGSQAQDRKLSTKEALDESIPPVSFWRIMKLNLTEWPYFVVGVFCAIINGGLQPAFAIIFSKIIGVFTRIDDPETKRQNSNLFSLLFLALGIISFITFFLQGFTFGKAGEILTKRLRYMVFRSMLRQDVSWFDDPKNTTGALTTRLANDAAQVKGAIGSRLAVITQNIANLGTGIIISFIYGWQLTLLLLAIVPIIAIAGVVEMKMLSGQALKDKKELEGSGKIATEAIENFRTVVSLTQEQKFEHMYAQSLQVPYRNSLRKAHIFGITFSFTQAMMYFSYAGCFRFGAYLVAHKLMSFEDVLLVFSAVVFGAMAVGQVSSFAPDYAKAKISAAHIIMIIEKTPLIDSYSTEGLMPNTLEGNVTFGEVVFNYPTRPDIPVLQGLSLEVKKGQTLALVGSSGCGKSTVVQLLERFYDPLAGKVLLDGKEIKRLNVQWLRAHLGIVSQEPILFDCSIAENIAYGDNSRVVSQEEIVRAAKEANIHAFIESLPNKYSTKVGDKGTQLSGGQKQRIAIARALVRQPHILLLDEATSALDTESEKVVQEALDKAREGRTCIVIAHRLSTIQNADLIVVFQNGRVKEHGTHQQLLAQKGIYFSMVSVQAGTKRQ

Turning to `CCc1nc(C)cn2nc(-c3cc(=O)n4cc(C5CCN(C)CC5)cc(C)c4n3)cc12` [RG7800, 2‐(4‐ethyl‐6‐methyl‐pyrazolo[1,5‐a]pyrazin‐2‐yl)‐9‐methyl‐7‐(1‐methyl‐4‐piperidyl)pyrido[1,2‐a]pyrimidin‐4‐one], in the data set on SMN protein [1], the “SMN protein increase from baseline in heart” value is recorded as 31%, the “SMN protein increase from baseline in muscle” value came out at 23% and the “SMN protein increase in pancreas” value is “fourfold”. Further, the “substrate of human MDR1” value on human MDR1 is reported as “not a substrate of human MDR1”. The serious adverse events entry in data set [2] was “no serious adverse events were reported”. The “findings in long‐term nonclinical safety studies” value in [3] is “off‐target retinal findings”.

As to `Cc1cn2nc(-c3cc(=O)n4cc(N5CCNC6(CC6)C5)ccc4n3)cc(C)c2n1` [risdiplam, 7‐(4,7‐diazaspiro[2.5]octan‐7‐yl)‐2‐(2,8‐dimethylimidazo[1,2‐b]pyridazin‐6‐yl)pyrido[1,2‐a]pyrimidin‐4‐one], the entries for the “increase in SMN protein levels in brain” value in the data set with SMN protein [4] (0.1 mg/kg/day) and in the data set on SMN protein [4] (1 mg/kg/day) were 28% and 206%, respectively. Moreover, the “increase in SMN protein levels in muscle” value came to 32% in the data set on SMN protein [4] (0.1 mg/kg/day) and 210% in the data set on SMN protein [4] (1 mg/kg/day). This compound yielded a Kp at 90 days in [5] of 0.92. In addition, the “average increase in functional SMN protein in the blood of patients with SMA” value with SMN protein [6] is “up to 2.5 fold”. For the same compound, in the data set on SMNΔ7 mice, the “survival of SMNΔ7 mice” value was “prolonged survival”. In addition, in data set [7], the “predicted CSF‐to‐unbound plasma partition coefficient (pKp,uu)” value is listed as 0.33. Further, the concentration at 7 days in data set [8] (CSF) amounted to 53.5 ng/mL; in data set [8] (brain) it was 783 ng/g; in data set [8] (muscle), 668 ng/g; in data set [8] (plasma (unbound)) it was 119 ng/mL; in data set [8] (plasma) it was 794 ng/mL. Further, the results for the Kp at 7 days in data set [8] (bone marrow / plasma), in [8] (kidney / plasma) and in [8] (spleen / plasma) were about 5, 10 and about 5, respectively. In addition, the concentration at 6 weeks after the last dose in data set [8] (duodenum) was under 1 ng/g; in [8] (kidney) it was about 4 ng/g; in [8] (larynx), under 1 ng/g; in [8] (liver) it was about 4 ng/g; in [8] (spleen) it was under 1 ng/g. In addition, the “drug level in CSF” value in [8] (setting [9]) is given as “below the limit of quantification (BLQ)”. The “drug level in brain” value in [8] (setting [9]) is reported as “below the limit of quantification (BLQ)”. In [8] (setting [9]), the “drug level in plasma” value was “below the limit of quantification (BLQ)”. For the same compound, the “average cortex/brain stem concentrations ratio” value in data set [8] (monkeys, Study 10, n = 22) stood at 1.10. Also, in data set [8] (setting [10]), the “difference of brain drug level from total plasma concentration” value is “less than 30%”. The “difference of heart drug level from total plasma concentration” value in data set [8] (setting [10]) is given as “less than 30%”. Moreover, the “difference of larynx drug level from total plasma concentration” value in data set [8] (setting [10]) was “less than 30%”. The “difference of muscle drug level from total plasma concentration” value in [8] (setting [10]) was “less than 30%”.

Consider nusinersen, for which the median lifespan in the data set with severe SMA mice (intracerebroventricular administration) is 16 days; in the data set on severe SMA mice (subcutaneous injections), 108 days.
